In ChEMBL document CHEMBL1130056, “Novel and selective partial agonists of 5-HT3 receptors. 2. Synthesis and biological evaluation of piperazinopyridopyrrolopyrazines, piperazinopyrroloquinoxalines, and piperazinopyridopyrroloquinoxalines” (J Med Chem, 1997):

Legend:
[1] = test system: Rattus norvegicus; assay: In Vivo 5-HT3 agonist activity in the Von Bezold-Jarisch reflex decrease in heart rate in rats at 120 (ug/kg) dose.; assay type: functional
Outline: (§1)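 Fasted male Crl:CD(SD)BR rats (280–320 g) under urethane (1.25 g/kg ip); heart rate from cannulated carotid artery. Compound in saline given iv via jugular cannula. Read-out is fall in heart rate as percent of pre-treatment baseline.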

[2] = test system: NG108-15; assay: In Vitro 5-HT3 agonist activity on the [14C]guanidinium accumulation in NG 108-15 cells.; assay type: functional, cell-based; conditions: Murinae
Outline: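 NG 108-15 cells grown 2 days, washed, then incubated 10 min at 37 °C in HEPES buffer pH 7.4 with 10 mM guanidinium chloride, 200–250 nCi [14C]guanidinium, 10 μM substance P and drug. After ice-cold choline wash, cells dissolved in NaOH and radioactivity counted. EC50 from triplicates per concentration; mean ± SEM of three determinations.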

[3] = biological target: 5-hydroxytryptamine receptor 1B (Rattus norvegicus, UniProt P28564); assay: Binding affinity towards 5-hydroxytryptamine 1B receptor was measured using [3H]5-HT as radioligand
Outline: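 Rat frontal cortex and striatum membranes (0.8 mg protein/mL), 2 nM [3H]-5-OH-tryptamine, 1 μM spiperone, 50 nM mesulergine; 25 °C, 30 min; 50 mM Tris-HCl pH 7.4, 4 mM CaCl2, 10 μM pargyline. Nonspecific binding with 10 μM propranolol. Expressed as log IC50 ± SEM.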

[4] = biological target: 5-hydroxytryptamine receptor 2A (Bos taurus, UniProt Q75Z89); assay: Binding affinity against 5-hydroxytryptamine 2A receptor was measured using [3H]ketanserin as radioligand
Outline: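 Bovine frontal cortex membranes (0.6 mg protein/mL) with 0.8 nM [3H]ketanserin and 100 nM WB4101, 37 °C for 30 min, in 50 mM Tris-HCl pH 7.4 plus 5 mM MgCl2, 10 mM NaCl, 0.5 mM EDTA, 10 μM pargyline. 10 μM spiperone defined nonspecific binding. Reported as log IC50 ± SEM.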

[5] = biological target: Serotonin 3 (5-HT3) receptor; assay: Binding affinity against 5-hydroxytryptamine 3 receptor was measured using [3H]granisetron as radioligand; assay type: protein-complex assay
[6] = test system: Rattus norvegicus; assay: In Vivo 5-HT3 antagonist activity in the Von Bezold-Jarisch reflex in rats after intravenous dose of 120 (ug/kg); assay type: functional
Outline: (§2)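 Urethane-anesthetized (1.25 g/kg ip) fasted male Crl:CD(SD)BR rats; heart rate from carotid cannula. Compound in saline iv via jugular vein, usually 5 min before 5-HT bolus (30 μg/kg iv).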

[7] = biological target: 5-hydroxytryptamine receptor 1D (Sus scrofa, UniProt P79400); assay: Binding affinity against 5-hydroxytryptamine 1D receptor was measured using [3H]5-HT as radioligand
Outline: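 Pig frontal cortex and striatum membranes (0.8 mg protein/mL), 2 nM [3H]-5-OH-tryptamine with 1 μM spiperone and 50 nM mesulergine, 25 °C, 30 min, 50 mM Tris-HCl pH 7.4, 4 mM CaCl2, 10 μM pargyline. Nonspecific binding with 10 μM 5-HT. Expressed as log IC50 ± SEM.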

[8] = biological target: 5-hydroxytryptamine receptor 2C (Sus scrofa); assay: Binding affinity against 5-Hydroxytryptamine 2C Receptor was measured using [3H]N-methyl-mesulergine as radioligand
[9] = biological target: 5-hydroxytryptamine receptor 1A (Bos taurus); assay: Binding affinity against 5-hydroxytryptamine 1A receptor was measured using [3H]8-OH-DPAT as radioligand
[10] = test system: Rattus norvegicus; assay: In Vivo 5-HT3 agonist activity in the Von Bezold-Jarisch reflex decrease in heart rate in rats at 60 (ug/kg) dose.; assay type: functional; outline: as §1
[11] = test system: Rattus norvegicus; assay: In Vivo 5-HT3 antagonist activity in the Von Bezold-Jarisch reflex in rats after intravenous dose of 60 (ug/kg); assay type: functional; outline: as §2
[12] = test system: Rattus norvegicus; assay: In Vivo 5-HT3 antagonist activity in the Von Bezold-Jarisch reflex in rats at intravenous dose of 60 (ug/kg); assay type: functional; outline: as §2
[13] = test system: Rattus norvegicus; assay: In Vivo 5-HT3 antagonist activity in the Von Bezold-Jarisch reflex in rats and percent inhibition of bradycardia induced by 5-HT was reported; assay type: functional; conditions: read-out: ID50 (the source's name); outline: as §2

Sequence of 5-hydroxytryptamine receptor 1D (P79400 whole entry): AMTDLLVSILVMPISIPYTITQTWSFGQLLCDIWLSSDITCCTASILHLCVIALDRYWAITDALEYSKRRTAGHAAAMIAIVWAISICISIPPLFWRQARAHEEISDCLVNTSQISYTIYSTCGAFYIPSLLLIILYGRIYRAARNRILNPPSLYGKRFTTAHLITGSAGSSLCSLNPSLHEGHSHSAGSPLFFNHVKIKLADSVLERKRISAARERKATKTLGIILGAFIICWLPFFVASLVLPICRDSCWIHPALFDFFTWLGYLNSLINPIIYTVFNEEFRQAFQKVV
Sequence of 5-hydroxytryptamine receptor 2A (Q75Z89 whole entry): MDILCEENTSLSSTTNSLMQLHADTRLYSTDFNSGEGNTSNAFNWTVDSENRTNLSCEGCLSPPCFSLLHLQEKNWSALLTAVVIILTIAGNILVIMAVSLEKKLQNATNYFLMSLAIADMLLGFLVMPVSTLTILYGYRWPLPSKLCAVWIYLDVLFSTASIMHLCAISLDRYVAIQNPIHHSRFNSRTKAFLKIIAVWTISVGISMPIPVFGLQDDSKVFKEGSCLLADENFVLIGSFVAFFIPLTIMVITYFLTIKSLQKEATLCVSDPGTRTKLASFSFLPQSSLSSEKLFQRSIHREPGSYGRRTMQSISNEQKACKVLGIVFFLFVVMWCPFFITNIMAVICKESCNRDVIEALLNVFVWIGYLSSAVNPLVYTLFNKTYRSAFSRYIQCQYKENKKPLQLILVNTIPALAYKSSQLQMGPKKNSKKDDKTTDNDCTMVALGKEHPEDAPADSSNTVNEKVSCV
Sequence of 5-hydroxytryptamine receptor 1B (P28564 whole entry): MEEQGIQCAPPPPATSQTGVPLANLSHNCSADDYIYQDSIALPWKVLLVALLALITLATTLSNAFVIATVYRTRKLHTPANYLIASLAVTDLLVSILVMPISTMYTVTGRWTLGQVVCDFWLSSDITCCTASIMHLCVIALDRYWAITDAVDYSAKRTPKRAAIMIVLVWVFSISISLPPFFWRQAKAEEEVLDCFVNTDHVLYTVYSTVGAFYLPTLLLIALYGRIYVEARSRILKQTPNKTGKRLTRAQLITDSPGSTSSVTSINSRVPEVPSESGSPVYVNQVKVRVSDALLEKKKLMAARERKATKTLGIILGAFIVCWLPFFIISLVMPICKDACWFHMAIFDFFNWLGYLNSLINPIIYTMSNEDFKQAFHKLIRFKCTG

SMILES	IC50 [3]	IC50 [4]	-Log IC50 [5]	IC50 [7]	IC50 [8]	IC50 [9]	other results
c1cnc2c(c1)nc(N1CCN(Cc3ccc4c(c3)OCO4)CC1)c1cccn12	49 µM	45.7 µM	9.1	> 100 µM	–	–	–
C=CCN1CCN(c2nc3sccc3n3cccc23)CC1	–	–	9.04	–	–	–	–
CN1CCN(c2nc3cccnc3n3cccc23)CC1	0.245 µM	7.94 µM	9.01	0.955 µM	0.275 µM	0.0977 µM	–
CCOC(=O)N1CCN(c2nc3cccnc3n3cccc23)CC1	> 100 µM	> 100 µM	4.55	> 100 µM	–	–	–
Clc1ccc2c(c1)nc(N1CCN(Cc3ccc4c(c3)OCO4)CC1)c1cccn12	14.5 µM	> 100 µM	10.09	46.8 µM	> 100 µM	9.55 µM	–
CN1CCN(c2nc3cc(C(F)(F)F)ccc3n3cccc23)CC1	–	–	5.88	–	–	–	–
COc1ccc2c(c1)nc(N1CCN(CCCCn3cccn3)CC1)c1cccn12	3.55 µM	1.62 µM	< 4	> 100 µM	–	–	–
Cc1ccnc2c1nc(N1CCN(Cc3ccc(F)cc3)CC1)c1cccn12	70.8 µM	> 100 µM	< 4	> 100 µM	–	–	–
NCCc1c[nH]c2ccc(O)cc12 [SEROTONIN]	–	–	–	–	–	–	EC50 [2]: 0.293 µM
c1cc2c(N3CCNCC3)nc3ccsc3n2c1	–	–	7.92	–	–	–	–
COc1ccc2c(c1)nc(N1CCN(Cc3ccc(F)cc3)CC1)c1cccn12	69.2 µM	> 100 µM	8.18	> 100 µM	–	–	Inhibition [1]: 0%; EC50 [2]: 0.104 µM; ED50 [13]: 0.0754 mg/kg
Cc1ccc2c(c1)nc(N1CCN(Cc3ccc(F)cc3)CC1)c1cccn12	10 µM	> 100 µM	7.87	> 100 µM	> 100 µM	12.9 µM	–
Fc1ccc(CN2CCN(c3nc4sccc4n4cccc34)CC2)cc1	> 100 µM	–	8.93	–	–	–	–
C=CCN1CCN(c2nc3cccnc3n3cccc23)CC1	0.204 µM	25.1 µM	11.4	0.955 µM	0.372 µM	0.117 µM	–
c1cnc2c(c1)nc(N1CCNCC1)c1cccn12	0.151 µM	14.5 µM	8.83	1.7 µM	–	–	–
c1cnc2ccc3nc(N4CCN(Cc5ccc6c(c5)OCO6)CC4)c4cccn4c3c2c1	58.9 µM	20 µM	7.55	39.8 µM	–	–	–
C=CCN1CCN(c2nc3ccc4ncccc4c3n3cccc23)CC1	19.5 µM	21.4 µM	7.71	5.75 µM	–	–	–
c1ccc(CN2CCN(c3ncccc3-n3cccc3)CC2)cc1	26.3 µM	7.41 µM	7.34	11 µM	–	–	–

The next lines start with results.

IC50 [3]	IC50 [4]	-Log IC50 [5]	IC50 [7]	IC50 [8]	IC50 [9]	SMILES	other results
13.2 µM	15.1 µM	12.09	–	–	–	c1ccc(CN2CCN(c3nc4cccnc4n4cccc34)CC2)cc1	Inhibition [1]: 59%; EC50 [2]: 0.032 µM; Inhibition [6]: 40%
> 100 µM	> 100 µM	7.06	> 100 µM	> 100 µM	> 100 µM	c1ccc(CN2CCN(c3ccc4nc(N5CCN(Cc6ccccc6)CC5)c5cccn5c4n3)CC2)cc1	–
> 100 µM	> 100 µM	6.93	> 100 µM	> 100 µM	56.2 µM	COc1ccc2nc(N3CCN(Cc4ccc(F)cc4)CC3)c3cccn3c2n1	–
56.2 µM	43.7 µM	8.58	83.2 µM	5.25 µM	6.76 µM	Fc1ccc(CN2CCN(c3nc4cccnc4n4cccc34)CC2)cc1	–
97.7 µM	> 100 µM	7.51	> 100 µM	–	–	c1ccc(CN2CCN(c3nc4ccc5ncccc5c4n4cccc34)CC2)cc1	–
12.9 µM	10.5 µM	9.45	24 µM	–	–	c1ccc(CN2CCN(c3nc4ccccc4n4cccc34)CC2)cc1	Inhibition [10]: 54%; Inhibition [11]: 80%; EC50 [2]: 0.018 µM
> 100 µM	70.8 µM	7.85	> 100 µM	–	–	COc1ccc2nc(N3CCN(Cc4ccccc4)CC3)c3cccn3c2n1	–
> 100 µM	> 100 µM	4.43	> 100 µM	> 100 µM	55 µM	c1ccc(COc2ccc3nc(N4CCN(Cc5ccccc5)CC4)c4cccn4c3n2)cc1	–
> 100 µM	> 100 µM	4.56	> 100 µM	–	–	c1ccc(N2CCN(c3nc4cccnc4n4cccc34)CC2)cc1	–
–	–	8.85	–	–	–	c1ccc(CN2CCN(c3nc4ccsc4n4cccc34)CC2)cc1	Inhibition [1]: 40%; EC50 [2]: 0.011 µM; Inhibition [12]: 42%
> 100 µM	> 100 µM	7.69	> 100 µM	44.7 µM	89.1 µM	Clc1ccc2nc(N3CCN(Cc4ccccc4)CC3)c3cccn3c2c1	–
19.1 µM	> 100 µM	9.54	> 100 µM	–	–	Clc1ccc2c(c1)nc(N1CCN(Cc3ccccc3)CC1)c1cccn12	Inhibition [1]: 0%; EC50 [2]: 0.052 µM; ED50 [13]: 0.0312 mg/kg
77.6 µM	> 100 µM	5.89	> 100 µM	–	–	Clc1ccc(CN2CCN(c3nc4cccnc4n4cccc34)CC2)c(Cl)c1	–
38 µM	46.8 µM	8.62	> 100 µM	–	–	Fc1ccc(CN2CCN(c3nc4ccccc4n4cccc34)CC2)cc1	–
43.7 µM	51.3 µM	5.52	> 100 µM	57.5 µM	50.1 µM	Cc1ccnc2c1nc(N1CCN(Cc3ccccc3)CC1)c1cccn12	–
31.6 µM	17 µM	5.59	85.1 µM	–	–	Fc1ccc(CN2CCN(Cc3nc4ccccc4n4cccc34)CC2)cc1	–
> 100 µM	> 100 µM	7.71	> 100 µM	> 100 µM	40.7 µM	Fc1ccc(CN2CCN(c3nc4cc(Cl)ccc4n4cccc34)CC2)cc1	–
